Values after ≈ are worked out from the molar mass of the structure shown. Non-standard residues stand in square brackets, D forms with d. Residues, ends and D or L forms follow the SMILES beside them. *: point of attachment. Decanoyl = CCCCCCCCCC(=O)*; Heptanoyl = CCCCCCC(=O)*; Octanoyl = CCCCCCCC(=O)*; Dab = NCC[C@H](N)C(=O)O; Cbz = O=C(OCc1ccccc1)*; Hexanoyl = CCCCCC(=O)*; Bz = O=C(c1ccccc1)*
Experiments:
Acinetobacter baumannii [1] = assay: Antibacterial activity against Acinetobacter baumannii ATCC 19606 after 18 to 20 hrs by broth microdilution method; assay type: functional; conditions: ATCC 19606 = CIP 70.34 = JCM 6841
Klebsiella pneumoniae [2] = assay: Potentiation of rifampicin-mediated antibacterial activity against Klebsiella pneumoniae ATCC 13883 assessed as decrease in rifampicin MIC at 2 ug/ml by checkerboard method relative to control; assay type: functional
Klebsiella pneumoniae [3] = assay: Antibacterial activity against Klebsiella pneumoniae ATCC 13883 after 18 to 20 hrs by broth microdilution method; assay type: functional
Klebsiella pneumoniae [4] = assay: Potentiation of rifampicin-mediated antibacterial activity against Klebsiella pneumoniae ATCC 13883 assessed as rifampicin MIC at 2 ug/ml by checkerboard method (reference value: 16 ug/ml); assay type: functional
Staphylococcus aureus [5] = assay: Antibacterial activity against Staphylococcus aureus ATCC 29213 after 18 to 20 hrs by broth microdilution method; assay type: functional
Procedure, shortened: (§1)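 Broth microdilution in tryptic soy broth: 2-fold dilutions mixed 1:1 with ~1.5 × 10^5 CFU/mL inoculum, final 0.5–32 μg/mL; 37 °C, 18–20 h. MIC taken as lowest concentration giving no visible growth. At least three independent experiments, one replicate each.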

Acinetobacter baumannii [6] = assay: Potentiation of rifampicin-mediated antibacterial activity against Acinetobacter baumannii ATCC 19606 assessed as decrease in rifampicin MIC at 4 ug/ml by checkerboard method relative to control; assay type: functional, ATCC 19606 = CIP 70.34 = JCM 6841
Acinetobacter baumannii [7] = assay: Potentiation of rifampicin-mediated antibacterial activity against Acinetobacter baumannii ATCC 19606 assessed as rifampicin MIC at 2 ug/ml by checkerboard method (reference value: 16 ug/ml); assay type: functional; conditions: ATCC 19606 = CIP 70.34 = JCM 6841
Enterococcus faecium [8] = assay: Antibacterial activity against Enterococcus faecium ATCC 19434 after 18 to 20 hrs by broth microdilution method; assay type: functional; procedure, shortened: as §1
Pseudomonas aeruginosa [9] = assay: Antibacterial activity against Pseudomonas aeruginosa ATCC 27853 after 18 to 20 hrs by broth microdilution method; assay type: functional; procedure, shortened: as §1
Escherichia coli [10] = assay: Antibacterial activity against Escherichia coli ATCC 25922 after 18 to 20 hrs by broth microdilution method; assay type: functional; procedure, shortened: as §1
Staphylococcus aureus [11] = assay: Antibacterial activity against methicillin-resistant Staphylococcus aureus ATCC 43300 after 18 to 20 hrs by broth microdilution method; assay type: functional
Procedure, shortened: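 Broth microdilution in tryptic soy broth: 2-fold dilutions mixed 1:1 with ~1.5 × 10^5 CFU/mL bacterial suspension in TSB, final 0.5–32 μg/mL, 37 °C for 18–20 h. MIC = lowest concentration with no visible growth. At least three independent experiments, one replicate each.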

Staphylococcus aureus [12] = assay: Bactericidal activity against methicillin-resistant Staphylococcus aureus ATCC 43300; assay type: functional; conditions: read-out: MBC99.9
Procedure, shortened: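 MBC taken at the end of the MIC test: 50 μL from each well without visible growth plated on tryptic soy agar. MBC = lowest concentration giving ≥99.9% reduction in viable cells relative to the initial inoculum. Three independent experiments, one replicate each.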

Escherichia coli [13] = assay: Bactericidal activity against Escherichia coli ATCC 25922; assay type: functional; conditions: read-out: MBC99.9
Procedure, shortened: (§2)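 MBC from MIC plates at end point: 50 μL from each well with no visible growth plated on tryptic soy agar and counted. MBC taken as lowest concentration giving ≥99.9% fall in viable count relative to initial inoculum. Three independent experiments, one replicate each.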

Acinetobacter baumannii [14] = assay: Bactericidal activity against Acinetobacter baumannii ATCC 19606; assay type: functional; conditions: ATCC 19606 = CIP 70.34 = JCM 6841, read-out: MBC99.9; procedure, shortened: as §2
Pseudomonas aeruginosa [15] = assay: Bactericidal activity against Pseudomonas aeruginosa ATCC 27853; assay type: functional; conditions: read-out: MBC99.9; procedure, shortened: as §2
Klebsiella pneumoniae [16] = assay: Bactericidal activity against Klebsiella pneumoniae ATCC 13883; assay type: functional; conditions: read-out: MBC99.9; procedure, shortened: as §2
Staphylococcus aureus [17] = assay: Bactericidal activity against Staphylococcus aureus ATCC 29213; assay type: functional; conditions: read-out: MBC99.9; procedure, shortened: as §2
Escherichia coli [18] = assay: Antibacterial activity against Escherichia coli ATCC 25922 after 18 to 20 hrs in presence of 95% serum by broth microdilution method; assay type: functional
Procedure, shortened: (§3)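 Same microdilution with human serum as medium: compound 2-fold diluted in 100% serum, mixed 1:1 with 90% serum holding ~1.5 × 10^5 CFU/mL, giving 95% serum and final 0.5–64 μg/mL. MIC read as no visible growth after incubation as for the broth test.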

Enterococcus faecium [19] = assay: Bactericidal activity against Enterococcus faecium ATCC 19434; assay type: functional; conditions: read-out: MBC99.9; procedure, shortened: as §2
Staphylococcus aureus [20] = assay: Antibacterial activity against Staphylococcus aureus ATCC 29213 after 18 to 20 hrs in presence of 95% serum by broth microdilution method; assay type: functional; procedure, shortened: as §3

SMILES	MIC (Acinetobacter baumannii [1]) [µg/mL]	fold change (FC) (Klebsiella pneumoniae [2])	MIC (Klebsiella pneumoniae [3]) [µg/mL]	MIC (Klebsiella pneumoniae [4]) [µg/mL]	MIC (Staphylococcus aureus [5]) [µg/mL]	fold change (FC) (Acinetobacter baumannii [6])	MIC (Acinetobacter baumannii [7]) [µg/mL]	MIC (Enterococcus faecium [8]) [µg/mL]	MIC (Pseudomonas aeruginosa [9]) [µg/mL]	MIC (Escherichia coli [10]) [µg/mL]	MIC (Staphylococcus aureus [11]) [µg/mL]	MBC (Staphylococcus aureus [12]) [µg/mL]	MBC (Escherichia coli [13]) [µg/mL]	MBC (Acinetobacter baumannii [14]) [µg/mL]	MBC (Pseudomonas aeruginosa [15]) [µg/mL]	MBC (Klebsiella pneumoniae [16]) [µg/mL]	MBC (Staphylococcus aureus [17]) [µg/mL]	MIC (Escherichia coli [18]) [µg/mL]	MBC (Enterococcus faecium [19]) [µg/mL]	MIC (Staphylococcus aureus [20]) [µg/mL]
CCCCCCCC(=O)N[C@H](CCCN)C(=O)N[C@H](C(=O)N[C@@H](CCCN)C(=O)N[C@@H](Cc1ccccc1)C(=O)N[C@@H](CC(C)C)C(=O)N[C@@H](CCCN)C(=O)N[C@H](C(=O)N[C@@H](CC(C)C)C(=O)N[C@@H](CO)C(N)=O)C(C)C)[C@@H](C)CC	32 (≈ 27.6 µM)	1024 - 2048	> 32	0.0313 to 0.0625	> 32	512 - 1024	0.0625	> 32	16 (≈ 13.8 µM)	32 (≈ 27.6 µM)	32 (≈ 27.6 µM)									
CC[C@H](C)[C@H](NC(=O)[C@H](CCN)NC(=O)c1ccccc1)C(=O)N[C@@H](CCN)C(=O)N[C@H](Cc1ccccc1)C(=O)N[C@@H](CC(C)C)C(=O)N[C@@H](CCN)C(=O)N[C@@H](C(=O)N[C@@H](CC(C)C)C(=O)N[C@@H](CO)C(N)=O)C(C)C (Bz-[Dab]I[Dab][dF]L[Dab][dV]LS-NH2)	> 32	4096 - 8192	> 32	0.0078	> 32	2048 - 4096	0.0312	> 32	8 to 32 (≈ 7.31 to 29.2 µM)	16 to 32 (≈ 14.6 to 29.2 µM)	> 32									
CC[C@H](C)[C@H](NC(=O)[C@H](CCN)NC(=O)OCc1ccccc1)C(=O)N[C@@H](CCN)C(=O)N[C@H](Cc1ccccc1)C(=O)N[C@@H](CC(C)C)C(=O)N[C@@H](CCN)C(=O)N[C@@H](C(=O)N[C@@H](CC(C)C)C(=O)N[C@@H](CO)C(N)=O)C(C)C (Cbz-[Dab]I[Dab][dF]L[Dab][dV]LS-NH2)	16 (≈ 14.2 µM)	4096 - 8192	> 32	0.0039	> 32	>=8192	0.0019 to 0.0039	> 32	16 (≈ 14.2 µM)	8 to 16 (≈ 7.11 to 14.2 µM)	> 32									
CCCCCCCCCC(=O)N[C@@H](CCN)C(=O)N[C@H](C(=O)N[C@H](C(=O)N[C@H](CC(C)C)C(=O)N[C@@H](CC(C)C)C(=O)N[C@@H](CCN)C(=O)N[C@@H](C(=O)N[C@@H](CC(C)C)C(=O)N[C@@H](CO)C(N)=O)C(C)C)[C@@H](C)O)[C@@H](C)CC (Decanoyl-[Dab]IT[dL]L[Dab][dV]LS-NH2)	> 32	<8	> 32	> 0.125	> 32	<128	> 0.125	≥ 32	> 32	> 32	> 32									
CCCCCCC(=O)N[C@@H](CCN)C(=O)N[C@@H](Cc1ccccc1)C(=O)N[C@@H](CCN)C(=O)N[C@H](Cc1ccccc1)C(=O)N[C@@H](CC(C)C)C(=O)N[C@@H](CCN)C(=O)N[C@H](CC(C)C)C(=O)N[C@@H](CC(C)C)C(=O)N[C@@H](CO)C(N)=O (Heptanoyl-[Dab]F[Dab][dF]L[Dab][dL]LS-NH2)	8 (≈ 6.95 µM)		4 (≈ 3.48 µM)		16 to 32 (≈ 13.9 to 27.8 µM)			16 (≈ 13.9 µM)	2 to 4 (≈ 1.74 to 3.48 µM)	1 to 4 (≈ 0.869 to 3.48 µM)	16 to 32 (≈ 13.9 to 27.8 µM)	32 (≈ 27.8 µM)	32 (≈ 27.8 µM)	8 (≈ 6.95 µM)	8 to 16 (≈ 6.95 to 13.9 µM)	8 (≈ 6.95 µM)	16 to 32 (≈ 13.9 to 27.8 µM)	32	32 (≈ 27.8 µM)	64
CCCCCCC(=O)N[C@@H](CCN)C(=O)N[C@@H](Cc1ccccc1)C(=O)N[C@@H](CCN)C(=O)N[C@H](Cc1ccccc1)C(=O)N[C@@H](CC(C)C)C(=O)N[C@@H](CCN)C(=O)N[C@@H](C(=O)N[C@@H](CC(C)C)C(=O)N[C@@H](CO)C(N)=O)C(C)C (Heptanoyl-[Dab]F[Dab][dF]L[Dab][dV]LS-NH2)	32 (≈ 28.2 µM)		8 (≈ 7.04 µM)		≥ 32			> 32	2 to 4 (≈ 1.76 to 3.52 µM)	1 to 4 (≈ 0.88 to 3.52 µM)	32 (≈ 28.2 µM)									
CCCCCCC(=O)N[C@@H](CCN)C(=O)N[C@H](C(=O)N[C@@H](CCN)C(=O)N[C@H](Cc1ccccc1)C(=O)N[C@@H](CC(C)C)C(=O)N[C@@H](CCN)C(=O)N[C@@H](C(=O)N[C@@H](CC(C)C)C(=O)N[C@@H](CO)C(N)=O)C(C)C)[C@@H](C)CC (Heptanoyl-[Dab]I[Dab][dF]L[Dab][dV]LS-NH2)	> 32	>=8192	32 (≈ 29 µM)	0.0039	> 32	4096	0.0078	> 32	4 (≈ 3.63 µM)	4 (≈ 3.63 µM)	> 32									
CCCCCCC(=O)N[C@@H](CCN)C(=O)N[C@H](C(=O)N[C@@H](CCN)C(=O)N[C@H](Cc1ccccc1)C(=O)N[C@@H](CC(C)C)C(=O)N[C@@H](CCN)C(=O)N[C@@H](C(=O)N[C@@H](CC(C)C)C(=O)N[C@@H](CO)C(N)=O)C(C)C)C(C)C (Heptanoyl-[Dab]V[Dab][dF]L[Dab][dV]LS-NH2)	> 32	4096	> 32	0.0156	> 32	256 - 512	0.125	> 32	16 (≈ 14.7 µM)	16 (≈ 14.7 µM)	> 32									
CCCCCC(=O)N[C@@H](CCN)C(=O)N[C@H](C(=O)N[C@@H](CCN)C(=O)N[C@H](Cc1ccccc1)C(=O)N[C@@H](CC(C)C)C(=O)N[C@@H](CCN)C(=O)N[C@@H](C(=O)N[C@@H](CC(C)C)C(=O)N[C@@H](CO)C(N)=O)C(C)C)[C@@H](C)CC (Hexanoyl-[Dab]I[Dab][dF]L[Dab][dV]LS-NH2)	> 32	8192	≥ 32	0.0039	> 32	4096 - 8192	0.0078 to 0.0156	> 32	8 to 16 (≈ 7.35 to 14.7 µM)	8 to 16 (≈ 7.35 to 14.7 µM)	> 32									
CCCCCCCC(=O)N[C@@H](CCN)C(=O)N[C@@H](CCN)C(=O)N[C@@H](CCN)C(=O)N[C@H](Cc1ccccc1)C(=O)N[C@@H](CC(C)C)C(=O)N[C@@H](CCN)C(=O)N[C@@H](C(=O)N[C@@H](CC(C)C)C(=O)N[C@@H](CCN)C(N)=O)C(C)C (Octanoyl-[Dab][Dab][Dab][dF]L[Dab][dV]L[Dab]-NH2)	> 32	256	> 32	0.0625 to 0.125	≥ 32	256 - 512	0.0312 to 0.0625	> 32	16 to 32 (≈ 14.3 to 28.7 µM)	> 32	> 32									
